The text below walks through data of ChEMBL document CHEMBL4477178, “Biflorin, Isolated from the Flower Buds of Syzygium aromaticum L., Suppresses LPS-Induced Inflammatory Mediators via STAT1 Inactivation in Macrophages and Protects Mice from Endotoxin Shock” (J Nat Prod, 2016).

SMILES strings stand for the structures. Activity calls are given as the source filed them. No cut-off for these calls is given here.

Experiment [1] deals with RAW264.7. Briefly: Antiinflammatory activity in mouse RAW264.7 cells assessed as inhibition of LPS-induced PGE2 production preincubated for 1 hr followed by LPS challenge for 24 hrs by ELISA method. The class given is functional, cell-based. The method, boiled down: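 RAW 264.7 cells in DMEM with 10% FBS, plated at 2 × 10^5 cells/mL and incubated overnight. Pretreated with compound (15, 30 or 60 μM) for 1 h, then LPS 10 ng/mL for 24 h. PGE2 measured by competitive colorimetric ELISA, TNF-α and IL-6 by ELISA, in diluted medium. NS-398 3 μM as positive control for PGE2. Mean ± SD, three independent experiments; IC50 given for PGE2.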
Background: ELISA stands for enzyme-linked immunosorbent assay.

Experiment [2] deals with RAW264.7. Briefly: Antiinflammatory activity in mouse RAW264.7 cells assessed as inhibition of LPS-induced IL-6 mRNA expression at 60 uM after 2 to 12 hrs by qRT-PCR method. In kind it is functional, cell-based. The procedure, abridged:
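RAW 264.7 stimulated with LPS 10 ng/mL with or without 60 μM for 2, 4, 6 and 12 h. Total RNA (1 μg) reverse-transcribed with MuLV RT and random primer; SYBR green real-time qPCR with gene-specific primers, triplicate Ct normalized to β-actin. Mean ± SD, three independent experiments.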
Background: Real-time PCR tracks product formation cycle by cycle.

For experiment [3], the system named is RAW264.7. Nature of the experiment: Cytotoxicity against mouse RAW264.7 cells assessed as decrease in cell viability after 24 hrs by MTT assay. In kind it is cell-based. To be noted: RAW264.7, 24 h. The procedure, abridged:
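RAW 264.7 cells seeded at 1 × 10^5 cells/mL in DMEM with 10% FBS and incubated overnight. Exposed to compound (0−400 μM) for 24 h, with or without LPS. MTT added for 4 h at 37 °C, formazan dissolved in DMSO, absorbance read at 540 nm; IC50 derived.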

Experiment [4] has as its target T1, Signal transducer and activator of transcription 1 (Mus musculus) (UniProt P42225).
T1 sequence (whole entry): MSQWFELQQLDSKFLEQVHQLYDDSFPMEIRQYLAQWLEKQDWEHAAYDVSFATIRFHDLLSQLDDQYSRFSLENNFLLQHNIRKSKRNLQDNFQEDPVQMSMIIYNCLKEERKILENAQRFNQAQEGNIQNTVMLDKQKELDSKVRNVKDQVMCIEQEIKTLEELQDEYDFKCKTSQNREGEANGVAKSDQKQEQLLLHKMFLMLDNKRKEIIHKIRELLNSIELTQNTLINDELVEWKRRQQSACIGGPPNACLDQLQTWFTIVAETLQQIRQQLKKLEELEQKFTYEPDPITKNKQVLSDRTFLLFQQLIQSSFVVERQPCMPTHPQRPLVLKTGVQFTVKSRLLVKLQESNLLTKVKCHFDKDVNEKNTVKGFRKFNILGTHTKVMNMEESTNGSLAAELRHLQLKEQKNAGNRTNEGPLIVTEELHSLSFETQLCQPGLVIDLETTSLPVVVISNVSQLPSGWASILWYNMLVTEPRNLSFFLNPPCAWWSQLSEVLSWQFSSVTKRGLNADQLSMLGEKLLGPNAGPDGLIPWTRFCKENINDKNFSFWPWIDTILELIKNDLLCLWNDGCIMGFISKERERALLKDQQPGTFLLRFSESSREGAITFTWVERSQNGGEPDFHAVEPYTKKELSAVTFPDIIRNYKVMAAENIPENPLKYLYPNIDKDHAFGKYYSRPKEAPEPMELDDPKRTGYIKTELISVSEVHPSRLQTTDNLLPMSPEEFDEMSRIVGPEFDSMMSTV
Nature of the experiment: Inhibition of LPS-induced STAT1 phosphorylation at Y701 in C57BL/6 mouse peritoneal macrophages at 15 to 60 uM preincubated for 1 hr followed by LPS challenge for 120 mins by Western blot analysis. The procedure, abridged:
(§1)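 Thioglycolate-elicited C57BL/6 peritoneal macrophages pretreated 1 h at 15, 30 or 60 μM, then LPS 10 μg/mL: 120 min for p-STAT1 Y701, 30 min for p-STAT1 S727, 60 min for p-STAT3 Y705. Western blot with phospho-specific and total STAT antibodies, β-actin control; three independent experiments.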
For orientation: A western blot detects proteins with antibodies after separation by electrophoresis.

For experiment [5], the target named is Transcription factor Jun (Mus musculus) (UniProt P05627). Nature of the experiment: Inhibition of LPS-induced AP-1 activity in mouse RAW264.7 cells at 15 to 60 uM preincubated for 1 hr followed by LPS challenge for 12 hrs by luciferase reporter gene assay. In kind it is cell-based.
The target in experiment [6] is T1, Signal transducer and activator of transcription 1 (Mus musculus). Briefly: Inhibition of LPS-induced STAT1 phosphorylation at Y701 in mouse RAW264.7 cells at 15 to 60 uM preincubated for 1 hr followed by LPS challenge for 120 mins by Western blot analysis. The class given is cell-based. The method, boiled down:
(§2)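 RAW 264.7 pretreated 1 h at 15, 30 or 60 μM, then LPS 10 ng/mL: 120 min for p-STAT1 Y701, 15 min for p-STAT1 S727, 120 min for p-STAT3 Y705. Western blot with phospho-specific and total STAT1/STAT3 antibodies, β-actin control; three independent experiments.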

Experiment [7] addresses Signal transducer and activator of transcription 3 (Mus musculus) (UniProt P42227). Briefly: Inhibition of LPS-induced STAT3 phosphorylation at Y705 in mouse RAW264.7 cells at 15 to 60 uM preincubated for 1 hr followed by LPS challenge for 120 mins by Western blot analysis. The class given is cell-based. The method, boiled down:
as §2

For the next experiment, the system named is Rattus norvegicus. Briefly: Antiinflammatory activity in Sprague-Dawley rat assessed as reduction in carrageenan induced paw edema at 5 mg/kg, ip administered 1 hr before carrageenan challenge measured at 3 hrs post challenge relative to control. In kind it is functional. The method, boiled down: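 SD rats given compound i.p. (5, 10 or 15 mg/kg) 1 h before subplantar injection of 1% carrageenan in saline (0.1 mL) into the right hind paw. Paw volume measured by plethysmometer at 1, 3 and 5 h. Edema compared with the carrageenan-only group; seven rats per group.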

The test system of experiment [8] is RAW264.7. Nature of the experiment: Inhibition of LPS-induced JNK phosphorylation in mouse RAW264.7 cells at 15 to 60 uM preincubated for 1 hr followed by LPS challenge for 30 mins by Western blot analysis. The class given is cell-based. The method, boiled down:
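RAW 264.7 pretreated 1 h at 15, 30 or 60 μM, then LPS 10 ng/mL for 30 min. Lysates Western-blotted for p-p38, p38, p-JNK, JNK, p-ERK, ERK with β-actin control; ECL, densitometry. Three independent experiments.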

The next experiment concerns Mus musculus. Nature of the experiment: In vivo inhibition of LPS-induced STAT1 phosphorylation at Y701 in C57BL/6 mouse liver at 10 mg/kg, ip pretreated for 1 hr followed by LPS challenge for 6 hrs by Western blot analysis. The class given is functional, organism-based. The procedure, abridged:
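Male C57BL/6 mice given 10 mg/kg i.p. or vehicle 1 h before LPS (Salmonella enterica, 25 mg/kg i.p.); liver collected 6 h after LPS, frozen at −80 °C. Liver mRNA by SYBR qRT-PCR normalized to β-actin; protein by Western blot for p-STAT1 (Y701, S727). Eight mice per group; mean ± SD.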

Experiment [9] has as its target T1, Signal transducer and activator of transcription 1 (Mus musculus). Nature of the experiment: Inhibition of LPS-induced STAT1 phosphorylation at S727 in C57BL/6 mouse peritoneal macrophages at 15 to 60 uM preincubated for 1 hr followed by LPS challenge for 30 mins by Western blot analysis. The method, boiled down: as §1

Transcription factor Jun (Mus musculus), sequence (P05627 whole entry): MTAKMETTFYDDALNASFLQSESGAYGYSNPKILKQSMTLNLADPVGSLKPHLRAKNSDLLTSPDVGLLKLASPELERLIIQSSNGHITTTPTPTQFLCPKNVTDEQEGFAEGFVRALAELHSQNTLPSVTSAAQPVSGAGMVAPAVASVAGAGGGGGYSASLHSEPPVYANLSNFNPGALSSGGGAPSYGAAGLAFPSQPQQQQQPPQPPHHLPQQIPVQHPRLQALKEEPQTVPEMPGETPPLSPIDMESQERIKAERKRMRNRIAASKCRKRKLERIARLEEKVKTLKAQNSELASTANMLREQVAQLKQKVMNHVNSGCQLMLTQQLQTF
Signal transducer and activator of transcription 3 (Mus musculus), sequence (P42227 whole entry): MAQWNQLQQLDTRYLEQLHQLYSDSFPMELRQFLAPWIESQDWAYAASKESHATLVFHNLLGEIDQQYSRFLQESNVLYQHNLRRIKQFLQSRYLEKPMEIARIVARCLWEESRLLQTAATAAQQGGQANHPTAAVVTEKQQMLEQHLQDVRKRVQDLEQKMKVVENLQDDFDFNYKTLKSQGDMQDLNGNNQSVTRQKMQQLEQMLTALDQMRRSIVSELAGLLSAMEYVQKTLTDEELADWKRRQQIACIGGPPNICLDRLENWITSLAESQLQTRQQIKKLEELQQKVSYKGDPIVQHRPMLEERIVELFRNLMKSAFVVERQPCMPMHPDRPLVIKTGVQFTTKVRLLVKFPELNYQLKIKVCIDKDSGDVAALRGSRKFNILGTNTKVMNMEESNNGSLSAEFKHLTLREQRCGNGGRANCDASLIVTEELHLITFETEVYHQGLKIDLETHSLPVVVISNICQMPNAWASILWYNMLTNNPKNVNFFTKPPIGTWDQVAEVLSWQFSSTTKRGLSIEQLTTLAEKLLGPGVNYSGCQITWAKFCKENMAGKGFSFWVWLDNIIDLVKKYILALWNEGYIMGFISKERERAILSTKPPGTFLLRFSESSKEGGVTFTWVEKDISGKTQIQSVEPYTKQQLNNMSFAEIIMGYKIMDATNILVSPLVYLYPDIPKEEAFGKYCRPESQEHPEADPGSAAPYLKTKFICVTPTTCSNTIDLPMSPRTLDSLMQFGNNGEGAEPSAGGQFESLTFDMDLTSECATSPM

On to `Cc1cc(=O)c2c(O)c([C@@H]3O[C@H](CO)[C@@H](O)[C@H](O)[C@H]3O)c(O)cc2o1` [BIFLORIN], for which the IC50 was 37.1 µM in the experiment on RAW264.7 [1] and 140 µM in the experiment with RAW264.7 [3]. Moreover, the inhibition entry (in the experiment with RAW264.7 [2]; in experiment [4]; in [6]; in experiment [7]; with Mus musculus; in experiment [9]) was “Active” each time. The inhibition entry (in experiment [5]; in the experiment on RAW264.7 [8]) was “inactive” throughout. The inhibition in vivo at 5 mg/kg in the experiment with Rattus norvegicus worked out at 26%.

Broadly, the IC50 is the midpoint of a concentration-inhibition curve. A word on the inhibition in vivo: it is the share of the control response that was lost under treatment.
